This is a sample that favours compounds with a hit; in the whole collection about 2.5% have one here.
HGIII-sPLA2 inh – Blocks human group III sPLA2 activity; Q9NZ20; QFRET BODIPY PC-A2 liposome hydrolysis, fluorescence; inhibition, % at 12.2 µM; 370,000 compounds, 0.56% hits; AID 743126;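 active means inhibition above mean plus 3 SD of compounds lying within the high and low control bounds, cut at about 19% in these data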
Granule exo inh – blocks lytic granule exocytosis; TALL-104 LAMP-1 surface exposure, flow cytometry; cells stimulated with thapsigargin and PMA; inhibition, % at 10 µM; 360,000 compounds, 0.66% hits; AID 651702;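 active means inhibition above about 55%, limit read from the data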
A1 inh – inhibitors of the anti-apoptotic protein A1, read as caspase activation | MEF A1-2A-BIM cells, Caspase-Glo 3/7 luminescence, 3 h; percent of clofoctol response, vehicle zero | AID 2462 | caspase activation, % (no concentration beside the values) | 330,000 compounds, 0.066% hits;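 active means over half of replicate activation scores above 10%, or exactly half above 10 with the replicate mean above 10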
NTR1 agonist – activates human neurotensin receptor 1 | P30989 | NTR1-U2OS beta-arrestin-GFP spot imaging, agonist mode | activation, % at 20 µM | 330,000 compounds, 0.17% hits | AID 493036;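 active means activation at or above 40% of the spot to cytoplasm intensity ratio, with at least 20 cells analyzed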
Target sequence (P30989 whole entry, looked up): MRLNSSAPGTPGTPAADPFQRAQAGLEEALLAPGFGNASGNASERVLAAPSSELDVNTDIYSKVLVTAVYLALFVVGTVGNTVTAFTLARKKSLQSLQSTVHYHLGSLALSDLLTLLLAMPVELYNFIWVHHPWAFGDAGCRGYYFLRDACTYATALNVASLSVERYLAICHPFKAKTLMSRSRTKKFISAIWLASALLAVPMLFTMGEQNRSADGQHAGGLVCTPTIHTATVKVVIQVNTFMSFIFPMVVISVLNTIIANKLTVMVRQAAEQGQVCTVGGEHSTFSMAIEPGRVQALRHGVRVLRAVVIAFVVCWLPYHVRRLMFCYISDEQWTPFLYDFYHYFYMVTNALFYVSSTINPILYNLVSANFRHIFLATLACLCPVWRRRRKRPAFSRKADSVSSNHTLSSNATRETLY
MC4R barr agon – activates human MC4R beta-arrestin recruitment. P32245. U2OS MC4R beta-arrestin complementation, luminescence; percent of melanotan II response, DMSO zero. activation, % at 8.9 µM. 360,000 compounds, 0.98% hits;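 active means activation above a per-plate cutoff, the mean activation of sample wells on that plate plus 3 SD, cut at about 8% in these data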
MC4R antagonist – human MC4R antagonism in cAMP assay. AID 540295. MC4R-expressing cells, MTII-stimulated cAMP, LANCE TR-FRET. inhibition, % at 6.5 µM. 360,000 compounds, 0.48% hits;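 active means inhibition above its plate's cutoff, the mean of tested wells on that plate plus 3 SD, cut at about 29% in these data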
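Assay system: U2OS-MC4R stable cell line; Also added: Melanotan II; Technique: Eu-cAMP/anti-cAMP TR-FRET, emission 671 nm; Times: 30-min compound, 1-h challenge, 1-h detection, room temperature.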
Numbers stand for hits; . = inactive; / = not tested or not shown.

SMILES | HGIII-sPLA2 inh | Granule exo inh | A1 inh | NTR1 agonist | MC4R barr agon | MC4R antagonist
COc1ccc(/C=N\NC(=O)c2cc(O)c(O)c(O)c2)cc1COc1ccc(C(=O)OCC(C)C)cc1 | 25.1 | . | . | . | . | .
O/N=C/c1cn(-c2ccccc2)nc1-c1ccccc1 | . | . | . | / | . | .
CCc1c(-c2cccc(Br)c2)ncn1CCc1ccccc1OC | . | / | / | / | / | /
CCC(=O)NNc1nc2c(C)cc(C)cc2s1 | . | . | . | . | . | .
COc1ccc(CNC[C@@H](CCCCN(C)Cc2ccc(OC)cc2)N2C[C@H](c3ccccc3)N(CCc3ccc(Cl)c(Cl)c3)C(=O)C2=O)cc1 | / | . | . | . | 25.0 | 30.0
COC1=CC(=O)C=C(OC)C1=O | . | 77.8 | / | / | . | .
COc1cc(NC(=O)CN2CCC(Cc3ccccc3)CC2)c(C)cc1[N+](=O)[O-] | . | . | . | . | 9.5 | .
CCOC(=O)c1c(C)n(C)c2ccc(OCC(O)CN3CCCCCC3)cc12 (stereo not given) | . | . | . | . | . | .
Cc1cc(C)c2nc(N(CCCN(C)C)C(=O)c3ccc4c(c3)OCCO4)sc2c1 | . | . | . | . | 8.4 | .
c1ccc(N=NC2=NN(c3ccccc3)CS2)cc1 | 29.5 | . | / | / | . | .
N#Cc1ccsc1NC(=O)c1cccc([N+](=O)[O-])c1 | . | . | . | . | . | .
Cc1cccc(C)c1NC(=O)c1sccc1SCc1cccc(C(F)(F)F)c1 | / | 66 | . | . | . | .
O=C(CN1CCC(Cc2ccccc2)CC1)NC(=O)NCc1ccccc1 | . | . | . | . | 9.6 | .
O=C1c2cccc3cccc(c23)C(=O)C1(O)O | . | 71.3 | . | . | . | .
COc1cccc2[nH]c3c(N4CCCCC4)ncnc3c12 | . | 69.4 | . | . | . | .
O=C(CS)Nc1ccc2ccccc2c1 | . | 67 | . | / | . | .
CC(=O)Nc1nnc(SCC(=O)NC2CC2)s1 | . | . | . | . | . | .
CCCC(=O)Nc1nc2c(C)c(Cl)ccc2s1 | . | . | . | . | . | .
COc1ccc(-c2nnc(SCC(=O)N/N=C(\C)c3ccc(-c4ccccc4)cc3)n2-c2ccc(C)cc2)cc1 | . | / | / | / | / | /
CN1CC(=O)N2Cc3[nH]c4ccccc4c3C[C@H]2C1=O | . | . | . | . | . | .
Cc1cccc(Cn2cc(CN3CC(N4CCN(CCOC(=O)c5cc6ccccc6o5)CC4)CS3(=O)=O)nn2)c1 (stereo not given) | . | / | / | / | / | /
CC(C)NC(=O)NC(=O)CSc1nnc(COc2ccccc2F)n1C(C)C1CC2CCC1C2 (stereo not given) | / | . | / | . | 9.5 | .
CS(=O)(=O)c1nc(-c2cccs2)cc(C(F)(F)F)n1 | / | / | 8.2 | . | / | /
CC(C)CC(=NNC(=O)c1ccncc1)c1cc(Cl)ccc1O | 21 | . | / | / | . | .
CC1=CC(C)(C)n2c(O)c(N=NC(N)=S)c3c(C)ccc1c32 | . | . | . | . | . | .
SMILES | HGIII-sPLA2 inh | Granule exo inh | A1 inh | NTR1 agonist | MC4R barr agon | MC4R antagonist
CCc1ccc(-c2cn(C3CCCCC3)c(=S)[nH]2)cc1 | 23.0 | . | . | . | . | .
CC(C)/C=C1\CC/C(=C\c2ccc(N(C)C)cc2)C1=O | . | 55.8 | . | . | . | .
O=C(Nc1cnn(Cc2ccc(F)cc2)c1)c1cc2nc(-c3ccco3)cc(C(F)(F)F)n2n1 | . | . | . | . | 9.2 | .
O=C1c2ccccc2-c2onc3ccc(NCc4ccco4)c1c23 | / | 56 | . | . | . | .
COC(=O)c1ccc(NC(=O)c2nc(S(=O)(=O)Cc3cccc(C)c3)ncc2Cl)cc1 | . | . | . | . | . | .
CCO[C@@H]1OC(C(N)=O)=C[C@H](C(C)(C)C)[C@H]1CCCO | . | . | . | . | . | .
COc1cccc(-c2sc3ccc(OC)cc3c2-c2ccc(OCCN3CCCC3)cc2)c1 | / | . | / | . | 27 | .
CC1(Br)C(Sc2ccccc2[N+](=O)[O-])=Nc2ccccc21 (stereo not given) | . | 71.9 | / | / | / | /
CSc1nc(/C=C2\C=Nc3ccccc32)c(O)n1C | . | . | . | . | . | .
COC(=O)c1ccc(OCC(O)CN2CCOCC2)cc1 (stereo not given) | . | . | . | . | . | .
Cn1c(CSCc2ccc(F)cc2)n[nH]c1=S | . | . | . | . | . | .
O=C(Nc1ccc(S(=O)(=O)N2CCOCC2)cc1)c1cc(-c2cc(Cl)ccc2O)n[nH]1 | . | . | . | . | 9.1 | .
COc1cccc(/C=C2\SC(=S)N(CCC(=O)Nc3ccc(O)cc3)C2=O)c1 | . | . | . | . | . | .
Nc1[nH]c(C(=O)c2ccc(Br)cc2)c(-c2ccc3ccccc3c2)c1C(=O)NCCc1c[nH]c2ccccc12 | . | / | / | / | / | /
Clc1ccc(CSc2nnc(-c3c[nH]c4ccccc34)o2)cc1 | . | . | . | . | 8.6 | .
Cc1sc2ccc3sccc3c2[n+]1C | . | 83.1 | . | . | . | .
Cc1cc(O)cc(=O)n1-c1ccc(OC(F)F)cc1 | . | / | / | / | / | /
O=Nc1c(-c2cccc([N+](=O)[O-])c2)nc2ncccn12 | . | 74 | . | . | . | .
COc1ccc(-c2c(C)nc(N)nc2-c2ccc(OCc3ccc(C)cc3)cc2O)cc1OC | . | . | . | . | 9.6 | .
CCCC[C@@H]1C(=O)N2N=Cc3ccccc3[C@H]2N2N=Cc3ccccc3[C@@H]12 | . | / | / | / | / | /
CCC(C)NC(=O)CSc1ccc(Cl)cc1 (stereo not given) | . | . | . | . | . | .
COc1ccc(Nc2nc(-c3ccccc3)c3ccccc3n2)cc1 | . | . | . | . | . | .
C=CCOC(=O)C1=C[C@H](C(C)(C)C)[C@@H](CCCO)[C@H](OCC)O1 | . | 69 | . | . | . | .
CCOC(=O)N1CCN(C(=O)C[C@H]2C[C@@]3(C(=O)OC)C(=C[C@H](C(C)C)O[C@@H]3C3CC3)N(Cc3ccc4c(c3)OCO4)C2=O)CC1 | . | / | / | / | / | /
CCOc1ccccc1C(=O)NC(C)CCc1ccccc1 (stereo not given) | . | . | . | . | . | .
O=C1N(CCCO)CCC12CCC(c1ccccc1)CC2 (stereo not given) | . | / | / | / | / | /
COc1ccc2c(-c3ccc(OCCN4CCCCC4)cc3)c(-c3ccccc3OC)sc2c1 | / | 66 | / | . | . | .
CCOc1ccc(OCC(=O)Nc2ccc(N3CCCCC3)cc2)cc1 | . | . | . | . | . | .
Fc1ccccc1-c1ccc(/C=N/Nc2nc3ccccc3[nH]2)o1 | 30 | 70 | . | . | . | .
